For one assay, the target named is Focal adhesion kinase 1 (Homo sapiens, UniProt Q05397). Nature of the assay: Inhibition of recombinant human N-terminal His-tagged FAK cytoplasmic domain (393 to 698 residues) expressed in baculovirus infected sf9 cells assessed as reduction in autophosphorylation after 60 mins by ADP-Glo kinase assay. An outline of the steps:
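ADP-Glo luminescence assay. The kinase reaction ran in 1× kinase buffer with compound at 1 to 200 nM, for 60 min at room temperature. ADP-Glo reagent was then added to stop the reaction and deplete leftover ATP (40 min, room temperature). Detection reagent converted ADP to ATP for luciferase read-out (30 min). IC50 from curve fitting, mean ± SE of three independent experiments.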

Assay [1] relates to ASPC1. The assay can be described thus: Induction of apoptosis in human Aspc-1 cells assessed as early apoptotic cells at 5 uM after 72 hrs by Annexin V-FITC/propidium iodide staining-based flow cytometry (reference value: 0%). It counts as functional. An outline of the steps: (§1)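 AsPC-1 cells (3 to 5×10^5 per well) were treated with DMSO solvent control or compound for 72 h in medium with 5% FBS. Cells were then stained with Annexin V-FITC and propidium iodide and analysed by flow cytometry. One representative experiment shown.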

For assay [2], the target named is T1, Tyrosine-protein kinase JAK3 (Homo sapiens) (UniProt P52333).
T1 sequence (whole entry): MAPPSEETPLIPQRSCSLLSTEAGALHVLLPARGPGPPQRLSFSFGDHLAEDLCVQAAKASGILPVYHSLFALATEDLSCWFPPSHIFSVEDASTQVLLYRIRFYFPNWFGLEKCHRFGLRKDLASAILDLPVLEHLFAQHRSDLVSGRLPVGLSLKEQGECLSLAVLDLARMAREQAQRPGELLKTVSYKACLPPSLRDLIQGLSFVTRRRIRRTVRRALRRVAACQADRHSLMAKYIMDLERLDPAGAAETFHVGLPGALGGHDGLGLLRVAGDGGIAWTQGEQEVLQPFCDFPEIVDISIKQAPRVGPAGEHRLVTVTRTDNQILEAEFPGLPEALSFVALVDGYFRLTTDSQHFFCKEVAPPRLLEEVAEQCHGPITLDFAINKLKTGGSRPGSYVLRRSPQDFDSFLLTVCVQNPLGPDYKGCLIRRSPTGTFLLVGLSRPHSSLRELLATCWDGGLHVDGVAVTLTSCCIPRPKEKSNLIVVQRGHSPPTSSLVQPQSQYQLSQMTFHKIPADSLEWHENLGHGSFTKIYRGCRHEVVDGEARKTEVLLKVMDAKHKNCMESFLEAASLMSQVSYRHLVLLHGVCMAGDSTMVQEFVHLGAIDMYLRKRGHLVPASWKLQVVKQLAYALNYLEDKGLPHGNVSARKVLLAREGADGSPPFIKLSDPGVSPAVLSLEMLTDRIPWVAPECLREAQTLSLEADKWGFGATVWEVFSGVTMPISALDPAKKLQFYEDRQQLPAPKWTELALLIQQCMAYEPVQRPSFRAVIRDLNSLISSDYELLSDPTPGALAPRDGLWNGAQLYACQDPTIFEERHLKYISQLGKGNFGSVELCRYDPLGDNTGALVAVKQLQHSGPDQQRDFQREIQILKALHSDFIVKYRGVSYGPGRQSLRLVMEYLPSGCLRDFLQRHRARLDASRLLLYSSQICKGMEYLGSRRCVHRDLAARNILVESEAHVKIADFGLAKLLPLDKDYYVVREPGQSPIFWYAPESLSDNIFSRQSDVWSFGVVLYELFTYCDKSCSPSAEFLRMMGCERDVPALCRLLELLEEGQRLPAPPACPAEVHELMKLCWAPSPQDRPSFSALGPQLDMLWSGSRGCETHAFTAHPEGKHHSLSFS
Nature of the assay: Inhibition of recombinant GST-tagged human JAK3 catalytic domain (781 to 1124 residues) expressed in baculovirus expression system at 100 nM relative to control. Put shortly:
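SelectScreen biochemical kinase profiling service; percent inhibition of each kinase at a single compound concentration of 100 nM.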

The test system of assay [3] is ASPC1. The assay can be described thus: Antiproliferative activity against human Aspc-1 cells assessed as cell viability at 8 uM after 48 hrs by MTT assay (reference value: 98.1%). The format is functional. Particulars: ASPC1, 48 h, read-out: Activity. Background: Tetrazolium dyes change colour on reduction, which living cells bring about.
Another assay relates to BXPC-3. Nature of the assay: Antiproliferative activity against human BxPC3 cells assessed as cell viability at 0.5 uM after 48 hrs by MTT assay (reference value: 98.8%). The format is functional. Particulars: BXPC-3, 48 h, read-out: Activity.
Assay [4] concerns ASPC1. Nature of the assay: Induction of apoptosis in human Aspc-1 cells assessed as late apoptotic cells at 10 uM after 72 hrs by Annexin V-FITC/propidium iodide staining-based flow cytometry (reference value: 0%). It counts as functional. Put shortly:
as §1

The subject of assay [5] is ASPC1. Nature of the assay: Induction of apoptosis in human Aspc-1 cells assessed as viable cells at 5 uM after 72 hrs by Annexin V-FITC/propidium iodide staining-based flow cytometry (reference value: 100%). It counts as functional. Particulars: ASPC1, 72 h, read-out: Activity. An outline of the steps:
as §1

For assay [6], the system named is ASPC1. The assay can be described thus: Antiproliferative activity against human Aspc-1 cells assessed as cell viability at 8 uM after 24 hrs by MTT assay (reference value: 100%). It counts as functional. The settings on record: ASPC1, 24 h, read-out: Activity.
The test system of a further assay is PANC-1 (human). The assay can be described thus: Antiproliferative activity against human PANC-1 cells assessed as cell viability at 8 uM after 48 hrs by MTT assay (reference value: 98.8%). Particulars: PANC-1, 48 h.
The subject of assay [7] is ASPC1. The assay can be described thus: Induction of apoptosis in human Aspc-1 cells assessed as viable cells at 2.5 uM after 72 hrs by Annexin V-FITC/propidium iodide staining-based flow cytometry (reference value: 100%). The format is functional. The settings on record: ASPC1, 72 h, read-out: Activity. Put shortly: as §1
For assay [8], the system named is ASPC1. Nature of the assay: Antiproliferative activity against human Aspc-1 cells assessed as cell viability at 0.5 uM after 24 hrs by MTT assay (reference value: 100%). The format is functional. Particulars: ASPC1, 24 h, read-out: Activity.
The test system of assay [9] is ASPC1. The assay can be described thus: Induction of apoptosis in human Aspc-1 cells assessed as necrotic cells at 2.5 uM after 72 hrs by Annexin V-FITC/propidium iodide staining-based flow cytometry (reference value: 0%). The format is functional. Put shortly: as §1
Assay [10] relates to ASPC1. Nature of the assay: Induction of apoptosis in human Aspc-1 cells assessed as necrotic cells at 10 uM after 72 hrs by Annexin V-FITC/propidium iodide staining-based flow cytometry (reference value: 0%). The format is functional. An outline of the steps: as §1
(In general: Flow cytometry measures light scatter and fluorescence of single cells or particles in a stream.)

The test system of assay [11] is ASPC1. Nature of the assay: Cell cycle arrest in human Aspc-1 cells assessed as accumulation at S phase at 1 uM after 72 hrs by propidium iodide staining-based flow cytometry (reference value: 59.70%). It counts as functional.
Assay [12] deals with ASPC1. The assay can be described thus: Cell cycle arrest in human Aspc-1 cells assessed as accumulation at S phase at 2.5 uM after 72 hrs by propidium iodide staining-based flow cytometry (reference value: 59.70%). It counts as functional.
The test system of assay [13] is ASPC1. The assay can be described thus: Cell cycle arrest in human Aspc-1 cells assessed as accumulation at G0/G1 phase at 2.5 uM after 72 hrs by propidium iodide staining-based flow cytometry (reference value: 39.41%). The format is functional.
Assay [14] is described as follows: Antiproliferative activity against human HPDE6c7 cells after 72 hrs by MTT assay. The settings on record: HPDE6c7, 72 h. It counts as cell-based. An outline of the steps:
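Cells grown in DMEM with 10% FBS and 1% penicillin-streptomycin at 37 °C, 5% CO2. Seeded at 4,000 to 5,000 cells/well, cultured one day, then exposed to compounds for 72 h at 1.25 to 40 μmol/L, five replicates per concentration. MTT absorbance read at 570 nm. IC50 from five-point dose-response curves; mean of at least three separate experiments.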

The term IC50 denotes the concentration needed to halve the response being measured. What is called inhibition is the relative decrease from the control value, in per cent.

Chain of Focal adhesion kinase 1 (Q05397 whole entry, the tested form may be a part): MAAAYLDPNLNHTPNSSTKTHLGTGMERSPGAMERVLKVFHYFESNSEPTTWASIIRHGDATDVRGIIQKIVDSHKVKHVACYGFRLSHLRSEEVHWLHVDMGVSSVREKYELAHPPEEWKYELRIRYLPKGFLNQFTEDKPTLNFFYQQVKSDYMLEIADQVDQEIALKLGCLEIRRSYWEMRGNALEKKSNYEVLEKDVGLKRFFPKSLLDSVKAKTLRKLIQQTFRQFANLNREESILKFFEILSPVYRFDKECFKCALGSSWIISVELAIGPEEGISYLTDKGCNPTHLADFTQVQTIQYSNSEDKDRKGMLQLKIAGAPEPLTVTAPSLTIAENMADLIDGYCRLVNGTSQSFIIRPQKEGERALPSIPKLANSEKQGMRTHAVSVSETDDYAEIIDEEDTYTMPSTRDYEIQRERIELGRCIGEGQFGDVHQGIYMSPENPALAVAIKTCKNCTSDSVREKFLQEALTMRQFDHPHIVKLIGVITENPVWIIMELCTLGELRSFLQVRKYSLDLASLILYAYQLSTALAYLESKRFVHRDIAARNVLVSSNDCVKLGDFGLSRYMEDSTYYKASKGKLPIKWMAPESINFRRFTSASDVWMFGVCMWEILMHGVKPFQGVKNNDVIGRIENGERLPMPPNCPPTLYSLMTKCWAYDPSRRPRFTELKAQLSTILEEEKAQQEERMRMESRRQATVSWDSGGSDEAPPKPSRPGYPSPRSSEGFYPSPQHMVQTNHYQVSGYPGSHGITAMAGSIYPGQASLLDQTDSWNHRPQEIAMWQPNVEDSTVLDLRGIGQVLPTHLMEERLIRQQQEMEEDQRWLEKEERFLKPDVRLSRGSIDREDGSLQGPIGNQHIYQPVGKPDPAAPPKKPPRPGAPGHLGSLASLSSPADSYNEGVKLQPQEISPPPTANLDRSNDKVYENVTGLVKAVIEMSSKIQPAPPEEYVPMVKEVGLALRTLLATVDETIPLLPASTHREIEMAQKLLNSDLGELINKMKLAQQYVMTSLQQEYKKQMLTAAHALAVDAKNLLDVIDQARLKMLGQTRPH

Take `CCOP(=O)(CCCOc1ccc(Nc2ncc([N+](=O)[O-])c(Nc3ccccc3C(=O)NC)n2)cc1)N1CCOCC1` (configuration not stated): the IC50 on Focal adhesion kinase 1 is 4.65 nM; in assay [14] it was more than 20000 nM. Besides, the Activity with ASPC1 [1] was 16.3%; in the assay with ASPC1 [4], 75.3%; in the assay on ASPC1 [9], 2.9%; in the assay with ASPC1 [10] it was 0.4%; with ASPC1 [11] it was 48.41%; in the assay with ASPC1 [12], 28%. For the same compound, the Activity in the assay on ASPC1 [13] was determined as 38.18%. Also, in assay [2], the inhibition was 26%. For the same compound, the values for the viability at 8 µM in the assay on ASPC1 [3], in the assay with ASPC1 [6] and in the assay with PANC-1 (human) were 30.2%, 56.8% and 29.5%, respectively. Besides, the viability at 0.5 µM was 96.7% in the assay on BXPC-3 and 99.4% in the assay with ASPC1 [8]. In addition, the viability at 5 µM in the assay on ASPC1 [5] came out at 40.1%. In addition, in the assay with ASPC1 [7], the viability at 2.5 µM stood at 55.3%.

The values above are taken from ChEMBL document CHEMBL4177662, “Phosphamide-containing diphenylpyrimidine analogues (PA-DPPYs) as potent focal adhesion kinase (FAK) inhibitors with enhanced activity against pancreatic cancer cell lines” (Bioorg Med Chem, 2017).
